Laboratory results published in ChEMBL document CHEMBL4834403, “Design and Synthesis of Novel Epigenetic Inhibitors Targeting Histone Deacetylases, DNA Methyltransferase 1, and Lysine Methyltransferase G9a with In Vivo Efficacy in Multiple Myeloma” (J Med Chem, 2021).

Columns and labels:
Histone deacetylase 1 = Histone deacetylase 1 (Homo sapiens, UniProt Q13547); assay: Inhibition of full length human C-terminal His-tagged/C-terminal Flag-tagged HDAC1 using fluorogenic acetylated peptide as substrate incubated for 30 mins by fluorescence plate reader assay
Sequence of Histone deacetylase 1 (Q13547 whole entry): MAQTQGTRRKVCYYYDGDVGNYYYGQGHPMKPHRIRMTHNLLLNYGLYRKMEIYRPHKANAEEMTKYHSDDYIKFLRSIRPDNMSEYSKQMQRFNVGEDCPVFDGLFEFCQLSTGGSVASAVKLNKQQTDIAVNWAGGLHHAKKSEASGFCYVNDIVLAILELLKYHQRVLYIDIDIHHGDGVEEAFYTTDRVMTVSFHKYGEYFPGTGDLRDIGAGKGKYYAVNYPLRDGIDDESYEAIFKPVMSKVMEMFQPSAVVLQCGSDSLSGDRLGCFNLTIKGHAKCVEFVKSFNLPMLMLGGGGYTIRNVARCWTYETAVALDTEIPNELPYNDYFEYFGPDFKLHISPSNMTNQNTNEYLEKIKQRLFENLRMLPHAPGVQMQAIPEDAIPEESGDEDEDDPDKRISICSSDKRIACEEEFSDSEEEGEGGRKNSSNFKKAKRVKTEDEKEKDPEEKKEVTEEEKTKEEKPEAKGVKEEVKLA

Histone deacetylase 2 = Histone deacetylase 2 (Homo sapiens, UniProt Q92769)
[1] = target: Histone deacetylase 3/Nuclear receptor corepressor 2 (HDAC3/NCoR2) (Homo sapiens, UniProt O15379); assay: Inhibition of full length human C-terminal His-tagged HDAC3/human N-terminal GST-agged NCOR2 using fluorogenic acetylated peptide as substrate incubated for 30 mins by fluorescence plate reader assay; type: protein-complex assay
Sequence of Histone deacetylase 3/Nuclear receptor corepressor 2 (HDAC3/NCoR2) (O15379 whole entry): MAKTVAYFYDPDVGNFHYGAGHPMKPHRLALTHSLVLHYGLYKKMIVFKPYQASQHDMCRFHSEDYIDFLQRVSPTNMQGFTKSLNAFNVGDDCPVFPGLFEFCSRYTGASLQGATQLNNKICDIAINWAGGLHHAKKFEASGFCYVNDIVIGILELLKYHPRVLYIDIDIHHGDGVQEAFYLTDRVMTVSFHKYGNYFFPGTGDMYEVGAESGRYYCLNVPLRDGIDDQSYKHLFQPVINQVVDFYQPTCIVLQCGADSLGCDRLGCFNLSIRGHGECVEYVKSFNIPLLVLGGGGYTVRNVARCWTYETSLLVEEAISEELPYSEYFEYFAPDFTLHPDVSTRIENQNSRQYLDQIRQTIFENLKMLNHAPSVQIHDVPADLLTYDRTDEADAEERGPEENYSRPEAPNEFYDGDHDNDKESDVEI
Sequence of Histone deacetylase 3/Nuclear receptor corepressor 2 (HDAC3/NCoR2) (Q9Y618 whole entry, further chain): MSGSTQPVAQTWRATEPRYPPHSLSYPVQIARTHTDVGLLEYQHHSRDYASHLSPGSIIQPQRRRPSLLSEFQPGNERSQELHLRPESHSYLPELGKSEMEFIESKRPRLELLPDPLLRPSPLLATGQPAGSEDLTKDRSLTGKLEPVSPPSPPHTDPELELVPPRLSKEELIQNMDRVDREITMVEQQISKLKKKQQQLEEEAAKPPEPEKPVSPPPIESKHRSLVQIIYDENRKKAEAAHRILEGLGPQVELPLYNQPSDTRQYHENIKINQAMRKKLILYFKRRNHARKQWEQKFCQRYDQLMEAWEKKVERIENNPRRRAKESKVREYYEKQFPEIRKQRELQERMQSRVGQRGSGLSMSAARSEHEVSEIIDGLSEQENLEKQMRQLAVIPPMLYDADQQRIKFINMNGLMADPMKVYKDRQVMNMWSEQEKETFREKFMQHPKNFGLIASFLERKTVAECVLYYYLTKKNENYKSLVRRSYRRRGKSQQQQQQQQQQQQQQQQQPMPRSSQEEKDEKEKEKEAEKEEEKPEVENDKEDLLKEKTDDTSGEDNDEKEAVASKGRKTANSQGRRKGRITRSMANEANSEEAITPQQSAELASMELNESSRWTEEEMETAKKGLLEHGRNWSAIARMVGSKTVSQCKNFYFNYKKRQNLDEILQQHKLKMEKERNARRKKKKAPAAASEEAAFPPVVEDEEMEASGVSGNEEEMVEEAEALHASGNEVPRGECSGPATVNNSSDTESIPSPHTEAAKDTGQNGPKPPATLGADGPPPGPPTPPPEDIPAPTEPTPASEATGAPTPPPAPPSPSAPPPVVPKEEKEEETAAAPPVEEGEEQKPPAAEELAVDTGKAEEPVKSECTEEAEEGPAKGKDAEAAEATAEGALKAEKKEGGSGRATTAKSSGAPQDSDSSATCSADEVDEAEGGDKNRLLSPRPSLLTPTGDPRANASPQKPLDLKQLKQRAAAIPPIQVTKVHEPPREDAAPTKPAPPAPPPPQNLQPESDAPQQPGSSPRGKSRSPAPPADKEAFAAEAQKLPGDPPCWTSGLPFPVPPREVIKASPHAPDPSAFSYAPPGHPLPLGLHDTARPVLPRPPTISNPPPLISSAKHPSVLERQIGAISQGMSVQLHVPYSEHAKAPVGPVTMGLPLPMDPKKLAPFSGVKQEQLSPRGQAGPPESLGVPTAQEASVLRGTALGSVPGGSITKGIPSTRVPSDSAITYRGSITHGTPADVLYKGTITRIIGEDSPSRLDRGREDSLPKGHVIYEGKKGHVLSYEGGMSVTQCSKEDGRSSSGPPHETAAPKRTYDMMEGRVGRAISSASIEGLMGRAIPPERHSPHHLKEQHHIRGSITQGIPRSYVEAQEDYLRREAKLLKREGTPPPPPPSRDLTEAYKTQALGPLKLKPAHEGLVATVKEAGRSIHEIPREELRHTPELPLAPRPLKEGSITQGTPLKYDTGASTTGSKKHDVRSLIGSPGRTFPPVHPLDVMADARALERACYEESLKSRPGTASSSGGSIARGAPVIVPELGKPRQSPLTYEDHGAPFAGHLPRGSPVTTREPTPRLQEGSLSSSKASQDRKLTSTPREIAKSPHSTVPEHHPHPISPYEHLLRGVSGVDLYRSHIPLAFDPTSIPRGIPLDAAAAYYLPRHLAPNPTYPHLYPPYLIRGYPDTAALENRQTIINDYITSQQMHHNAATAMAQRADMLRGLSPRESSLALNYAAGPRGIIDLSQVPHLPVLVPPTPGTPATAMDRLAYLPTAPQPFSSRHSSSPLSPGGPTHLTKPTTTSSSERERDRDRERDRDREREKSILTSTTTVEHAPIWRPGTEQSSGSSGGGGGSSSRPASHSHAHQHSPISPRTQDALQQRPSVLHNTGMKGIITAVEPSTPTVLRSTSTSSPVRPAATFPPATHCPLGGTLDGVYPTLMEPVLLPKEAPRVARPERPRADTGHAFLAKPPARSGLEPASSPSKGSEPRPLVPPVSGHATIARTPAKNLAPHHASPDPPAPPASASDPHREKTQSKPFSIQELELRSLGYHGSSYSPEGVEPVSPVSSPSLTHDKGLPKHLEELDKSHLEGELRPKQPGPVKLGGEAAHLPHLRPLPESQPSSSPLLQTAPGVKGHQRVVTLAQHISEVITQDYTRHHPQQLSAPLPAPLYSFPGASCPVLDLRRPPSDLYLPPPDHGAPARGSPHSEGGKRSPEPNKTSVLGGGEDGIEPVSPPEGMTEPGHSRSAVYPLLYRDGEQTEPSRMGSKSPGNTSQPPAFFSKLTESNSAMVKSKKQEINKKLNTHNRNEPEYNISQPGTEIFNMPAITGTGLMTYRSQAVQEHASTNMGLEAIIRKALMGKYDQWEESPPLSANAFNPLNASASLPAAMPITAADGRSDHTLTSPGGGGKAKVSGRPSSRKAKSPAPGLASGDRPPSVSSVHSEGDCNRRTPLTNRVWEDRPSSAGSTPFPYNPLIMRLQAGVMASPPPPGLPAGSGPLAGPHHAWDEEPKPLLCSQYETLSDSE

[2] = target: T1, Protein deacetylase HDAC6 (Homo sapiens, UniProt Q9UBN7); assay: Inhibition of full length human N-terminal GST-tagged HDAC6 using fluorogenic acetylated peptide as substrate incubated for 30 mins by fluorescence plate reader assay
T1 sequence (Q9UBN7 whole entry): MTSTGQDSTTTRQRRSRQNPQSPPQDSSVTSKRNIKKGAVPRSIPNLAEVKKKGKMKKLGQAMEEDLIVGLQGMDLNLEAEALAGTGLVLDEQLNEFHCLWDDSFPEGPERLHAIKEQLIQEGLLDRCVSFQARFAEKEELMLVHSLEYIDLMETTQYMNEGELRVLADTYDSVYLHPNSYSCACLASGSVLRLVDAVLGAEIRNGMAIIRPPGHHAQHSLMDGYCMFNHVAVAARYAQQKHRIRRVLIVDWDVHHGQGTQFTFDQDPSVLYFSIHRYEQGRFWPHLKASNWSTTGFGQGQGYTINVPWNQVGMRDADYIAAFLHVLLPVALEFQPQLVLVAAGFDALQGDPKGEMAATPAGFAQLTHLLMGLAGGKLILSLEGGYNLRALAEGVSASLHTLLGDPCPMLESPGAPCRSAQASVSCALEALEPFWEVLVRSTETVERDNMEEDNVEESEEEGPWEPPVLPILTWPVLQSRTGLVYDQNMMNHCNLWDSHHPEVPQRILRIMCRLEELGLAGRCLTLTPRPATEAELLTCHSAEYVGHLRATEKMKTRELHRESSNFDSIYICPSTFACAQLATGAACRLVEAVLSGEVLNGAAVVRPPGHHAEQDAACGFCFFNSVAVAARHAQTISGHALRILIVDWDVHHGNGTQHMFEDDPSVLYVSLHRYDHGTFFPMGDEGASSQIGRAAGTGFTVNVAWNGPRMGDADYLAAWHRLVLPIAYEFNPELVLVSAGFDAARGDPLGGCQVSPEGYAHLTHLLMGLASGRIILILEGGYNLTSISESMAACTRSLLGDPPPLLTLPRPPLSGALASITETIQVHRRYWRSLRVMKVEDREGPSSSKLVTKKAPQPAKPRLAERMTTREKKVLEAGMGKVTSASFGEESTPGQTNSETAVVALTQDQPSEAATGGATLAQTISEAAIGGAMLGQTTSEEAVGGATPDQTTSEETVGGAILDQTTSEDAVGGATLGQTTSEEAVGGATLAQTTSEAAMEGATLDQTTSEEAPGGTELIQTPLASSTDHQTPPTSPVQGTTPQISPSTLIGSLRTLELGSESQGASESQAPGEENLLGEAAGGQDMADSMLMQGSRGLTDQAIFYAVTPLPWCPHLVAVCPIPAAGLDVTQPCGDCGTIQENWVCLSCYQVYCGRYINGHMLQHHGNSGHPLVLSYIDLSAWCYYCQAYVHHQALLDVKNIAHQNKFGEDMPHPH

[3] = target: T2, Histone-lysine N-methyltransferase EHMT2 (Homo sapiens, UniProt Q96KQ7); assay: Inhibition of human G9a enzyme using histone monomethyl-H3K9 peptide as substrate incubated for 1 hr in presence of SAM by TR-FRET assay
T2 sequence (Q96KQ7 whole entry): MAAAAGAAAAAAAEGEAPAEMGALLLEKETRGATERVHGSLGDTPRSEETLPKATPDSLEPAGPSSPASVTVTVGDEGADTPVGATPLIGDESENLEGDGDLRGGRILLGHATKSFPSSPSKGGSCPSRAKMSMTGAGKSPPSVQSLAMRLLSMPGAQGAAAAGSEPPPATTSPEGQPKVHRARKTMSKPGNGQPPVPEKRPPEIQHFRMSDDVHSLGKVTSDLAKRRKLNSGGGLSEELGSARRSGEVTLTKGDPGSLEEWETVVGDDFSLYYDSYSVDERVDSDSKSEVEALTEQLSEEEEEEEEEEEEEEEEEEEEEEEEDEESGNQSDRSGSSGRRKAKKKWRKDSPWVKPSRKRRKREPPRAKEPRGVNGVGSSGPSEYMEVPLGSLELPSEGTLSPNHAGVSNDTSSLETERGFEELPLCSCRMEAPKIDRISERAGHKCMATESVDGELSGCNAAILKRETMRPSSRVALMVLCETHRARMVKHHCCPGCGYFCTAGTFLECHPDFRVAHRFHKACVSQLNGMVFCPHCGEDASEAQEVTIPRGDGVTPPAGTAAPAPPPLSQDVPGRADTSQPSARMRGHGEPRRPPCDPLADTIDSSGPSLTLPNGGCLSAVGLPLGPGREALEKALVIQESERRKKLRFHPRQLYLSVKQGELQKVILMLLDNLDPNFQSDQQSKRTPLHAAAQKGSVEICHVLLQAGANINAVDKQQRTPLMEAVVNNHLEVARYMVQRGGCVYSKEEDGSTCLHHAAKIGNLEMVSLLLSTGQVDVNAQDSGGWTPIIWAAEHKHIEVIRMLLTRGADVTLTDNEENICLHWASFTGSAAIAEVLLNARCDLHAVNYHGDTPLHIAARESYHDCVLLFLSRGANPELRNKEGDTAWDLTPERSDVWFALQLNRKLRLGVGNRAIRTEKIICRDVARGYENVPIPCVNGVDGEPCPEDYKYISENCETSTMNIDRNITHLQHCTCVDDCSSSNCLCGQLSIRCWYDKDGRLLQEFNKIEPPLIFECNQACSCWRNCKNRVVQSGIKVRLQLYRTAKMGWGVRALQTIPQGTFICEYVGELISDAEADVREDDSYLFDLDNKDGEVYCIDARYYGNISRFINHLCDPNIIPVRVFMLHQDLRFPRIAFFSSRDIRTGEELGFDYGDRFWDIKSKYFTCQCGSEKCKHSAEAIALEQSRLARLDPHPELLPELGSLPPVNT

[4] = target: DNA (cytosine-5)-methyltransferase 1 (Homo sapiens, UniProt P26358); assay: Inhibition of human DNMT1 enzyme using polydeoxy-inosine polydeoxy-cytosine DNA as substrate incubated for 15 mins in presence of SAM by TR-FRET assay
Sequence of DNA (cytosine-5)-methyltransferase 1 (P26358 whole entry): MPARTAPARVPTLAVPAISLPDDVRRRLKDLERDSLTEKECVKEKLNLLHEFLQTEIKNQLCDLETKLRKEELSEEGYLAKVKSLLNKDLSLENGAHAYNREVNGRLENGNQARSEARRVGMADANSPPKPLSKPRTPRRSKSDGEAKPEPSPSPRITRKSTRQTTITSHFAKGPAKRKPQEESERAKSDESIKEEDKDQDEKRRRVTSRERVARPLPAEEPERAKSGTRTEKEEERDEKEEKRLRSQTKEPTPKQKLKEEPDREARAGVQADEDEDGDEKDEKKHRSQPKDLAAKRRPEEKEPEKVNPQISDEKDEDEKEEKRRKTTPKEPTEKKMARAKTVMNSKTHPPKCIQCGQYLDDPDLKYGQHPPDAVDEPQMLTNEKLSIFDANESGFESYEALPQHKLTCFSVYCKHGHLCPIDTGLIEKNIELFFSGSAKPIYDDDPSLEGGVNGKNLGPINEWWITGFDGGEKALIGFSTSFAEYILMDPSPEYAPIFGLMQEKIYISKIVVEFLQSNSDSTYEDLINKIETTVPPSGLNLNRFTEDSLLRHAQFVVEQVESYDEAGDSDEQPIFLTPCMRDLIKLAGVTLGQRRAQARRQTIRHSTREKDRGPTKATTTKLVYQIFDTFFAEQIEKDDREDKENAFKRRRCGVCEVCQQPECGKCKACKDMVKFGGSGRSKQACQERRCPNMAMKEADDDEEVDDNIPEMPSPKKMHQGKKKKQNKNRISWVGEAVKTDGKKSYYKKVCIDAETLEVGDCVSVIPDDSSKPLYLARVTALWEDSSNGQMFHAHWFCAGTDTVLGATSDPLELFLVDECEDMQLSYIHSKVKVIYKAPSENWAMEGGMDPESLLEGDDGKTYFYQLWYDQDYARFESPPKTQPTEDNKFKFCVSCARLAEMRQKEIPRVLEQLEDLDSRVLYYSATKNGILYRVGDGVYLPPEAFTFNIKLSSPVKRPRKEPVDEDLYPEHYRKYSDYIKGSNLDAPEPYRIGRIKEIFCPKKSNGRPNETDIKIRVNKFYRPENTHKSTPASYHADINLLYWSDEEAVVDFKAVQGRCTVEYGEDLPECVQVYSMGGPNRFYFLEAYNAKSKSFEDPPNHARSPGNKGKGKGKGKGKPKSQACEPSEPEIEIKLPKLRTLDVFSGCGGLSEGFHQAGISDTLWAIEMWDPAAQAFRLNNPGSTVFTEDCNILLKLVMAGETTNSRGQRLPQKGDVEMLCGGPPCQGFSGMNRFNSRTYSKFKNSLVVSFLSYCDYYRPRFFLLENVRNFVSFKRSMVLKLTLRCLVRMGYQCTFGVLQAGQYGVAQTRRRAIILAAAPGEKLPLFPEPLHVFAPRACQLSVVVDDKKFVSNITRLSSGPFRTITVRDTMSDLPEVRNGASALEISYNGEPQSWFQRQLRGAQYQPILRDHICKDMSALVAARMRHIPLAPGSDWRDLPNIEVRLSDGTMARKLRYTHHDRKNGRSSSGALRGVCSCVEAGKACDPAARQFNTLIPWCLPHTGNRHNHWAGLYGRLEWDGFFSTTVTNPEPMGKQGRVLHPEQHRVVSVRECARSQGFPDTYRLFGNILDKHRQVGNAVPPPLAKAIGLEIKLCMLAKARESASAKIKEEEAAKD

MM1.S = assay: Antiproliferative activity against human MM1.S cells assessed as inhibition of cell proliferation measured up to 72 hrs by CellTiter96 Aqueous one reagent based assay; type: functional
THLE-2 = assay: Cytotoxicity against human THLE-2 cells assessed as decrease in cell viability measured after 72 hrs by Vialight-plus cell proliferation assay; type: cell-based; settings: thle-2, 72 h
Procedure, shortened: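 Human THLE-2 cells exposed to compound for 72 h. Cytotoxicity reported as LC50 and pLC50, averaged from at least two independent experiments on different days.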

[5] = Permeability of the compound in PBS/EtOH buffer (70:30) incubated for 18 hrs by UV plate reader based PAMPA assay; type: ADME; settings: read-out: permeability
[6] = time hrs <=72, read-out: pGI50 (converted)

Structure (SMILES) | IC50 (Histone deacetylase 1) [nM] | IC50 (Histone deacetylase 2) [nM] | IC50 [1] [nM] | IC50 [2] [nM] | IC50 [3] [nM] | IC50 [4] [nM] | GI50 (MM1.S; time hrs <=72, read-out: GI50) [nM] | GI50 (MM1.S; [6]) [nM] | LC50 (THLE-2) [nM] | pLC50 (THLE-2) | Papp at 18 h [5] [×10⁻⁶ cm/s]
COc1cc2nc(-c3ccc(C)o3)cc(NCC3C4CCC3CN(c3ncc(C(=O)NO)cn3)C4)c2cc1OC (centres undefined) | 22 | 125 | 33 | 239 | > 10000 | 1680 | 459 | 457 | 1350 | 5.87 | 0.959
COc1cc2c(NCc3ccc(C(=O)NO)cc3)cc(-c3ccc(C)o3)nc2cc1OCCCN1CCCC1 | 9 | 60 | 21 | 11 | 471 | 795 | 4500 | 4470 | 11300 | 4.95 | 0.1
COc1cc2nc(-c3ccc(C)o3)cc(NCC3CCN(Cc4ccc(C(=O)NO)s4)CC3)c2cc1OC | 303 |  |  | 66 | > 10000 | 323 | 1940 | 1950 | 2227 | 5.65 | 0.401
COc1cc2c(NCc3ccc(-c4ccc(C(=O)NO)cc4)cc3)cc(-c3ccc(C)o3)nc2cc1OCCCN1CCCC1 | 45 |  |  | 127 | 2240 | 2570 | 1810 | 1820 | 13500 | 4.87 | 0.11
COc1cc2nc(-c3ccc(C)o3)cc(NC3CCN(c4ncc(C(=O)NO)cn4)CC3)c2cc1OC | 63 | 409 | 73 | 343 | > 10000 | 7140 | 1020 | 1020 | 3090 | 5.51 | 0.596
COc1cc2c(NC3CCN(c4ccc(C(=O)NO)cc4)CC3)cc(-c3ccc(C)o3)nc2cc1OCCCN1CCCC1 | 415 |  |  | 133 | 25 | 691 | > 10000 | > 10000 | 6656 | 5.18 | 0.014
COc1cc2nc(-c3ccc(C)o3)cc(NCC3CCN(Cc4ccc(C(=O)NO)cc4)CC3)c2cc1OC | 330 |  |  | 84 | > 10000 | 267 | 217 | 219 | 204 | 6.69 | 0.556
